Assay results from different studies.
Lines come from different studies, so protocols differ. pIC50: −log10 of the molar value.
MEP1A: Meprin A subunit alpha (MEP1A, Homo sapiens, UniProt Q16819)
PFF0160c: Dihydroorotate dehydrogenase (quinone), mitochondrial (PFF0160c, Plasmodium falciparum, UniProt Q08210)
PDE5A: cGMP-specific 3',5'-cyclic phosphodiesterase (PDE5A, Homo sapiens, UniProt O76074)
PPO3: PPO3 (Agaricus bisporus, UniProt C7FF04)
AURKB: Aurora kinase B (AURKB, Homo sapiens, UniProt Q96GD4)
KDM1A: Lysine-specific histone demethylase 1A (KDM1A, Homo sapiens, UniProt O60341)

O=C(CCN(Cc1ccc2c(c1)OCO2)Cc1ccc(Cl)cc1F)NO  pIC50 (MEP1A; enzyme activity; inhibitor): 6.73
Nc1cc(Nc2ccc(C(F)(F)F)cc2)n2ncnc2n1  pIC50 (PFF0160c; enzyme activity; inhibitor): 4.51
CCN1C(=O)[C@H]2Cc3c([nH]c4ccccc34)[C@@H](c3cccnc3)N2C1=O  pIC50 (PDE5A; enzyme activity; inhibitor; FP): 6.85
Cc1ccc(C(C)C)cc1NC(=O)COC(=O)/C=C/c1ccccc1  pIC50 (PPO3; enzyme activity; inhibitor): 6.11
CC1Cc2ccccc2N1C(=O)NCCCCN(C)[C@@H]1Cc2cccc3[nH]c(=O)n(c23)C1 (mixture of isomers)  pIC50 (5-hydroxytryptamine receptor 2A (HTR2A, Homo sapiens, UniProt P28223); ligand displacement; radioligand): 5.39
COC(=O)[C@H]1Cc2c([nH]c3ccccc23)[C@H](c2ccc(OC)c(OC)c2)N1C(=O)CCl  pIC50 (PDE5A; enzyme activity; inhibitor; FP): < 5.00
COc1ccc(N=Nc2c(N)nc(N)nc2Cl)cc1  pIC50 (PPO3; enzyme activity; inhibitor; absorbance): 4.55
CC/C=C\C/C=C\C/C=C\C/C=C\C/C=C\CCCC(=O)O  pIC50 (Deoxyribonuclease-1 (DNASE1, Bos taurus, UniProt P00639); enzyme activity; inhibitor): < 4.00
Cc1cc(Nc2ccc(Cl)cc2)n2[nH]c(=O)nc2n1  pIC50 (PFF0160c; enzyme activity; inhibitor): < 5.00
CNc1cc(Nc2ccc(C(F)(F)F)cc2)n2ncnc2n1  pIC50 (PFF0160c; enzyme activity; inhibitor): 5.13
COc1cc2c(cc1OC)-c1c/c(=N\c3c(C)cc(C)cc3C)n(C)c(=O)n1CC2  pIC50 (PDE5A; enzyme activity; inhibitor; FP): 5.47
COc1ccc(Nc2nc(N)c(C(=O)c3ccc(OC)c(OC)c3)s2)cc1  pIC50 (Sphingosine kinase 1 (SPHK1, Homo sapiens, UniProt Q9NYA1); enzyme activity; inhibitor): ~5.52
CC(C)(C)N1C(=O)[C@@H]2Cc3c([nH]c4ccccc34)[C@@H](c3cccnc3)N2C1=O  pIC50 (PDE5A; enzyme activity; inhibitor; FP): 6.74
CNCCc1nc2nc(C)cc(Nc3ccc(Cl)cc3)n2n1  pIC50 (PFF0160c; enzyme activity; inhibitor): < 5.00
CC(C)C[C@H]1CC(=O)N[C@@H](C)C(=O)N[C@@H](CCCCCC(=O)O)C(=O)N[C@@H](Cc2c[nH]c3ccccc23)C(=O)N1  pIC50 (Histone deacetylase 2 (HDAC2, Homo sapiens, UniProt Q92769); enzyme activity; inhibitor): 6.70
CC(C)(C)n1nc(-c2ccc3nc(OC4CC4)ccc3c2)c(C(N)=O)c1N  pIC50 (AURKB; cell-free assay; inhibitor): < 5.00
COc1ccc2c(Oc3ccc4c(C(=O)Nc5ccccc5N)cccc4c3)ccnc2c1  pIC50 (AURKB; enzyme activity; inhibitor): 8.05
CCCSc1nc(Sc2nc3ccccc3s2)c2nnn(CCO)c2n1  pIC50 (KDM1A; enzyme activity; inhibitor; fluorescence): 6.07
O=C(Nc1c[nH]nc1-c1nc2cc(CN3CCOCC3)ccc2[nH]1)NC1CC1  pIC50 (AURKB; enzyme activity; inhibitor; mobility shift): 8.64
CCCCc1ccc(-c2ccc(-c3cc(C(=O)O)c4ccc(OC)cc4n3)o2)cc1  pIC50 (Eukaryotic initiation factor 4A-I (EIF4A1, Homo sapiens, UniProt P60842); ATPase activity; inhibitor; absorbance): < 3.82
COCCc1nc2nc(C)cc(Nc3cccc(Cl)c3)n2n1  pIC50 (PFF0160c; enzyme activity; inhibitor): < 5.00
Cc1cnc(-c2ccc(-c3ccc(NC(=O)Nc4c(F)cc(F)cc4F)cc3F)c3c2C(=O)NC3)[nH]1  pIC50 (Cytoplasmic tyrosine-protein kinase BMX (BMX, Homo sapiens, UniProt P51813); enzyme activity; inhibitor): 7.84
CN(C)C/C=C/C(=O)Nc1cccc(C(=O)Nc2ccc(Nc3nccc(-c4cccnc4)n3)cc2)c1  pIC50 (Serine/threonine-protein kinase Nek3 (NEK3, Homo sapiens, UniProt P51956); enzyme activity; inhibitor; radiometric): 6.73
CC[C@@H](C(=O)Nc1ccc(C(N)=O)c(F)c1)n1cc(OC)c(-c2cc(Cl)ccc2-n2cc(C(F)(F)F)nn2)cc1=O  pIC50 (Vitamin K-dependent protein C (PROC, Homo sapiens, UniProt P04070); enzyme activity; inhibitor): < 5.00
O=C1[C@H]2Cc3c([nH]c4ccccc34)[C@@H](c3cccnc3)N2C(=O)N1c1ccc(Cl)cc1  pIC50 (PDE5A; enzyme activity; inhibitor; FP): 5.30
Cc1cc(Nc2cccc(Cl)c2)n2nc(CC3CC3)nc2n1  pIC50 (PFF0160c; enzyme activity; inhibitor): < 5.00
Cc1ccc(C(C)C)cc1NC(=O)COC(=O)c1cc(O)cc(O)c1  pIC50 (PPO3; enzyme activity; inhibitor): 4.69
CNCCOc1nc2nc(C)cc(Nc3cccc(Cl)c3)n2n1  pIC50 (PFF0160c; enzyme activity; inhibitor): < 5.00
Cc1cc(Nc2cc3ncccc3c(N[C@@H]3C[C@H]4CC[C@@H](C3)N4CCC#N)n2)n[nH]1  pIC50 (AURKB; target engagement in cells; inhibitor; BRET): < 5.00
CCCSc1nc(Sc2nnnn2C)c2nnn(CCc3c[nH]c4ccccc34)c2n1  pIC50 (KDM1A; enzyme activity; inhibitor; fluorescence): 6.60
Cc1ccc(N=Nc2c(N)nc(N)nc2Cl)cc1  pIC50 (PPO3; enzyme activity; inhibitor; absorbance): 4.38
CCN1C(=O)[C@H]2Cc3c([nH]c4ccccc34)[C@@H](c3ccc(OC)c(OC)c3)N2C1=O  pIC50 (PDE5A; enzyme activity; inhibitor; FP): 5.29
CCCC[C@H](NC(=O)[C@H](C)c1c(C)[nH]c2ccc(O)cc12)c1ncc(-c2cc3ccccc3nc2OC)[nH]1  pIC50 (Cannabinoid receptor 1 (CNR1, Homo sapiens, UniProt P21554); cell-free assay): 5.01
Cc1cc(Nc2ccc(Cl)cc2)n2nc(CCN)nc2n1  pIC50 (PFF0160c; enzyme activity; inhibitor): < 5.00
Cc1ccc(C(C)C)cc1NC(=O)COC(=O)/C=C/c1ccccc1O  pIC50 (PPO3; enzyme activity; inhibitor): 5.74
COc1ccc(C2=NN(C3CCCCCC3)C(=O)[C@@H]3CC=CC[C@H]23)cc1-c1ccc(C(=O)NCC(N)=O)cc1 (relative stereo)  pIC50 (3',5'-cyclic-AMP phosphodiesterase 4A (PDE4A, Homo sapiens, UniProt P27815); enzyme activity; inhibitor): 6.50
O=C(NC1CC2(C1)CN(C(=O)c1cc3ccccc3c(=O)[nH]1)C2)c1c[nH]nn1  pIC50 (Poly [ADP-ribose] polymerase 1 (PARP1, Homo sapiens, UniProt P09874); enzyme activity; inhibitor): 5.89
CCCS(=O)(=O)Nc1ccc(F)c(C(=O)c2c[nH]c3ncc(Cl)cc23)c1F  pIC50 (Serine/threonine-protein kinase A-Raf (ARAF, Homo sapiens, UniProt P10398); enzyme activity; inhibitor; lysate): 7.66
COc1ccc(N=Nc2c(N)nc(N)nc2N)cc1  pIC50 (PPO3; enzyme activity; inhibitor; absorbance): 4.36
Cc1cc(Nc2cccc(Cl)c2)n2nc(OCCN)nc2n1  pIC50 (PFF0160c; enzyme activity; inhibitor): < 5.00
O=C(CCN(Cc1ccc(Cl)cc1F)Cc1ccc(Cl)c(O)c1F)NO  pIC50 (MEP1A; enzyme activity; inhibitor): 6.67
Cc1cc(Nc2cccc(Cl)c2)n2nc(CN)nc2n1  pIC50 (PFF0160c; enzyme activity; inhibitor): < 5.00
Cc1ccc(COc2ccc3c(c2)NC(=C(C#N)C(=O)c2ccc(Cl)cc2Cl)NC3=O)cc1  pIC50 (Cytoplasmic dynein 1 heavy chain 1 (DYNC1H1, Homo sapiens, UniProt Q14204); ATPase activity; inhibitor): 3.55
